Data on 57 sequences can be found in the array DNA melting data of Ke et al. (doi:10.1101/2024.01.08.574731).

Series [1] in a line: melting temperature; fluorescence melt of hairpins on a sequencing array, two-state fit, raised by 9.35 °C to match UV melts. The note with it: sodium 0.088 M. An outline of the steps: (§1)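 Melting temperature and folding enthalpy were obtained by bootstrapped two-state fitting. Fits used Cy3 fluorescence of library hairpins with annealed Cy3 and quencher oligos on a sequenced MiSeq flow cell, imaged in 50 mM Na-HEPES pH 8.0, 25 mM NaCl in 2.5 °C steps up to 60 °C and normalised to pre-quench Cy3 and control constructs. Four replicates were combined by inverse-variance weighting, and fitted temperatures were raised by 9.35 °C to match UV melts.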

The nature of series [2]: folding enthalpy; higher = less favourable; fluorescence melt of hairpins on a sequencing array, two-state fit. The settings on record: sodium 0.088 M. An outline of the steps:
as §1

Take GCGTCGGCGAAAGCCCGC (((..(((....)))))): in series [1], the Tm stood at 58.7 °C. Besides, the folding enthalpy in series [2] was -17 kcal/mol.
Turning to GCGTCTAACGC ((((...)))), in series [1], the Tm was determined as 53.3 °C. Moreover, the folding enthalpy in series [2] was -20.6 kcal/mol.
Take GCGTCTCACGC ((((...)))): in series [1], the Tm was determined as 56.4 °C. Moreover, the folding enthalpy in series [2] was -23.4 kcal/mol.
With GCGTCTCCGAAAGGACGC (((..(((....)))))), in series [1], the Tm is 56.8 °C. The folding enthalpy in series [2] was -33.1 kcal/mol.
For the sequence GCGTCTCGAAAGAGCCGC (((.(((....))).))), in series [1], the Tm came out at 56.5 °C. Also, the folding enthalpy in series [2] was -42.6 kcal/mol.
Turning to GCGTCTCGAAAGAGCGC (((.(((....)))))), in series [1], the Tm worked out at 66.8 °C. The folding enthalpy in series [2] was -31 kcal/mol.
For GCGTCTGGAAACAAACGC ((((.((....)).)))), in series [1], the Tm was found to be 44.5 °C. For the same sequence, in series [2], the folding enthalpy was -32.2 kcal/mol.
For the sequence GCGTCTGGAAACAGATGC ((.((((....)))).)), the Tm in series [1] is 54.6 °C. For the same sequence, the folding enthalpy in series [2] is -55.5 kcal/mol.
As to GCGTCTGTACGC ((((....)))), in series [1], the Tm is 53.3 °C. The folding enthalpy in series [2] is -26.2 kcal/mol.
For GCGTGAACGAAAGTTCGC (((..(((....)))))), the Tm in series [1] turned out to be 48.6 °C. The folding enthalpy in series [2] was -15.3 kcal/mol.
Turning to GCGTGACGAAAGTCTCGC (((.(((....))).))), the Tm in series [1] was found to be 67.7 °C. Further, the folding enthalpy in series [2] was -39.4 kcal/mol.
Consider GCGTGAGGAAACTCACAC (.(((((....))))).), for which the Tm in series [1] was determined as 42.3 °C. In series [2], the folding enthalpy was -13.8 kcal/mol.
GCGTGAGGAAACTCGCGC (((.(((....))).))): the Tm in series [1] is 64.8 °C. For the same sequence, the folding enthalpy in series [2] is -43 kcal/mol.
As for GCGTGAGGAAACTTACGC ((((.((....)).)))), the Tm in series [1] is 52 °C. Besides, in series [2], the folding enthalpy is -33.8 kcal/mol.
On to GCGTGATCGAAAGATCGC (((..(((....)))))), for which the Tm in series [1] was 47.5 °C. In addition, the folding enthalpy in series [2] was -15.6 kcal/mol.
Turning to GCGTGCCCACGC ((((....)))), the Tm in series [1] came to 60.2 °C. In addition, in series [2], the folding enthalpy is -26.6 kcal/mol.
As to GCGTGCGAAAGCAGACGC ((((((....)))..))), the Tm in series [1] came out at 62.7 °C. The folding enthalpy in series [2] is -28.1 kcal/mol.
Turning to GCGTGCGAACGC ((((....)))), the Tm in series [1] came out at 69 °C. In addition, in series [2], the folding enthalpy is -18.2 kcal/mol.
Taken in the same sequence, the figures for GCGTGCGCGAAAGCGCGC (((..(((....)))))) were 65.1 °C and -6.87 kcal/mol.
With GCGTGCGGAAACGCATGC ((.((((....)))).)), the Tm in series [1] was determined as 67.4 °C. Moreover, the folding enthalpy in series [2] is -31 kcal/mol.
Regarding GCGTGCTCGAAAGAGCGC (((..(((....)))))), in series [1], the Tm came to 51.5 °C. In series [2], the folding enthalpy is -10.2 kcal/mol.
In the case of GCGTGGATACGC ((((....)))), in series [1], the Tm was 66.6 °C. Also, in series [2], the folding enthalpy was -28.2 kcal/mol.
Taken in the same sequence, the figures for GCGTGGCGAAAGCAAGGC ((.(.((....)).).)) were 46.6 °C and -18.8 kcal/mol.
On to GCGTGGCGAAAGCCTGGC ((..(((....)))..)), for which the Tm in series [1] was 52.4 °C. In series [2], the folding enthalpy is -17.4 kcal/mol.
As for GCGTGGCGAAAGCCTTGC ((..(((....)))..)), in series [1], the Tm was found to be 48 °C. Moreover, the folding enthalpy in series [2] was -16.4 kcal/mol.
Taken in the same sequence, the figures for GCGTGGCGAAAGCTCCGC (((..((....))..))) were 54.8 °C and -22.1 kcal/mol.
As for GCGTGGCGAAAGCTGCGC (((..((....))..))), the Tm in series [1] was 67.9 °C. In addition, the folding enthalpy in series [2] is -40.4 kcal/mol.
On to GCGTGGCGAAAGCTTCGC (((..((....))..))), for which the Tm in series [1] is 59.5 °C. In addition, the folding enthalpy in series [2] is -23.6 kcal/mol.
Turning to GCGTGGTCGAAAGACCGC (((..(((....)))))), the Tm in series [1] came out at 53.2 °C. Also, the folding enthalpy in series [2] was -10.9 kcal/mol.
Consider GCGTGTCGAAAGACCGC (((.(((....)))))), for which, in series [1], the Tm is 67 °C. For the same sequence, in series [2], the folding enthalpy is -33 kcal/mol.
Turning to GCGTGTGCGAAAGCACGC (((..(((....)))))), the Tm in series [1] was 57.5 °C. In addition, in series [2], the folding enthalpy is -9.9 kcal/mol.
Consider GCGTGTTACGC ((((...)))), for which the Tm in series [1] worked out at 61.6 °C. The folding enthalpy in series [2] was -24 kcal/mol.
For GCGTGTTGACGC ((((....)))), the Tm in series [1] worked out at 55 °C. Besides, the folding enthalpy in series [2] was -23.9 kcal/mol.
For the sequence GCGTTAACGAAAGTTCGC (((..(((....)))))), in series [1], the Tm is 46.8 °C. Also, in series [2], the folding enthalpy was -29.4 kcal/mol.
Consider GCGTTACAACGC ((((....)))), for which the Tm in series [1] was found to be 58.6 °C. Further, the folding enthalpy in series [2] is -26.4 kcal/mol.
On to GCGTTACCACGC ((((....)))), for which the Tm in series [1] came out at 52.8 °C. Besides, in series [2], the folding enthalpy was -24.2 kcal/mol.
Regarding GCGTTACGACGC ((((....)))), in series [1], the Tm turned out to be 56.8 °C. Further, the folding enthalpy in series [2] is -25.9 kcal/mol.
For the sequence GCGTTAGACGC ((((...)))), the Tm in series [1] was 51.3 °C. The folding enthalpy in series [2] is -18.1 kcal/mol.
As to GCGTTAGCACGC ((((....)))), the Tm in series [1] came out at 61.7 °C. Also, the folding enthalpy in series [2] was -8.5 kcal/mol.
Taken in the same sequence, the figures for GCGTTAGGAAACTAGTGC ((..(((....)))..)) were 25.7 °C and -11.4 kcal/mol.
As for GCGTTAGTACGC ((((....)))), the Tm in series [1] was 51.1 °C. In series [2], the folding enthalpy was -19.8 kcal/mol.
For GCGTTATCGAAAGATCGC (((..(((....)))))), the Tm in series [1] is 44.3 °C. Further, the folding enthalpy in series [2] was -26.1 kcal/mol.
In the case of GCGTTCAGACGC ((((....)))), the Tm in series [1] amounted to 53.6 °C. Further, in series [2], the folding enthalpy is -23.8 kcal/mol.
Taken in the same sequence, the figures for GCGTTCCGAAAGGACCGC (((.(((....))).))) were 58.4 °C and -46.4 kcal/mol.
Taken in the same sequence, the figures for GCGTTCCGAAAGGACGC (((.(((....)))))) were 63.3 °C and -41.9 kcal/mol.
With GCGTTCCGACGC ((((....)))), the Tm in series [1] was found to be 58 °C. In addition, the folding enthalpy in series [2] was -27.8 kcal/mol.
In the case of GCGTTCGAAAGAACCCGC ((((((....)))..))), the Tm in series [1] was 40.8 °C. For the same sequence, in series [2], the folding enthalpy was -14.2 kcal/mol.
As to GCGTTCGAAAGAAGTCGC ((((((....)))..))), in series [1], the Tm was 37.7 °C. Besides, in series [2], the folding enthalpy is -26.4 kcal/mol.
As to GCGTTCGAAAGAATACGC ((((((....)))..))), in series [1], the Tm came to 47.5 °C. Further, the folding enthalpy in series [2] is -27.3 kcal/mol.
For the sequence GCGTTCGAAAGAATTCGC ((((((....)))..))), the Tm in series [1] worked out at 36.2 °C. Also, the folding enthalpy in series [2] is -26.6 kcal/mol.
For GCGTTCGAACGC ((((....)))), the Tm in series [1] is 56.9 °C. In addition, the folding enthalpy in series [2] was -36 kcal/mol.
For GCGTTGAAACGC ((((....)))), in that order: 53.5 °C and -20.8 kcal/mol.
On to GCGTTGACACGC ((((....)))), for which the Tm in series [1] is 50.1 °C. Also, the folding enthalpy in series [2] is -21.2 kcal/mol.
For GCGTTGACGAAAGTCCGC (((..(((....)))))), the Tm in series [1] was determined as 51.4 °C. Moreover, the folding enthalpy in series [2] is -24.1 kcal/mol.
Regarding GCGTTGCCGAAAGGCCGC (((..(((....)))))), the Tm in series [1] was found to be 55.6 °C. In addition, the folding enthalpy in series [2] is -16.6 kcal/mol.
Turning to GCGTTGCGAAAGCACGGC ((..(((....)))..)), the Tm in series [1] came out at 58.9 °C. The folding enthalpy in series [2] was -13.6 kcal/mol.
For GCGTTGCGAAAGCACTGC ((..(((....)))..)), in that order: 46.1 °C and -18.2 kcal/mol.
